Screening data from PubChem.
VIM-2 inhibitor = blocks Pseudomonas aeruginosa VIM-2 metallo-beta-lactamase; purified VIM-2, nitrocefin hydrolysis, epi-absorbance fluorescence; 290,000 compounds, 0.89% hits; inhibition, % at 5.6 µM; AID 1527;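 active means inhibition above the mean of all tested compounds plus 3 SD, cutoff set per screening run, cut at about 7.5% in these data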;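 further: red hydrolysis product quenches plate fluorescence so inhibitors raise well fluorescence; 0% = enzyme with DMSO and 100% = DMSO without enzyme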
IMP-1 inh = inhibitors of Pseudomonas aeruginosa IMP-1 metallo-beta-lactamase; purified IMP-1, nitrocefin hydrolysis, epi-absorbance fluorescence; inhibition, % at 5.6 µM; 290,000 compounds, 0.45% hits;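 active means inhibition above the mean plus 3 SD of all compounds in the same screening run, cut at about 4.5% in these data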;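 further: 0% = IMP-1 with DMSO and 100% = DMSO wells lacking enzyme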
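System: purified recombinant IMP-1 beta-lactamase. Medium: Zinc- and detergent-supplemented HEPES buffer, pH 7.1. Compound: one 5.6 µM dose […]. Schedule: 15 min preincubation plus 25 min reaction at 25 °C. Technique: Epi-absorbance fluorescence, 480 nm excitation, 530 nm emission.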
M18AAP inhibitor = PfM18AAP enzyme inhibition; 290,000 compounds, 1.2% hits; inhibition, % at 7.35 µM; recombinant PfM18AAP, H-Glu-NHMec fluorogenic cleavage;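 active means inhibition above the campaign mean inhibition over all tested compounds plus 3 SD, cut at about 28% in these data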;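 further: 0% = plate median of test compound wells and 100% = 2 mM ZnCl2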
sPLA2-III inh = Inhibits HGIII-sPLA2 liposome hydrolysis, primary screen; Q9NZ20; QFRET BODIPY PC-A2 liposome hydrolysis, fluorescence; inhibition, % at 12.2 µM; 370,000 compounds, 0.56% hits; AID 743126;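 active means inhibition above mean plus 3 SD of compounds lying within the high and low control bounds, cut at about 19% in these data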;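 further: 0% = median of test compound wells and 100% = no enzyme DMSO wells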
Target sequence (Q9NZ20 whole entry, looked up): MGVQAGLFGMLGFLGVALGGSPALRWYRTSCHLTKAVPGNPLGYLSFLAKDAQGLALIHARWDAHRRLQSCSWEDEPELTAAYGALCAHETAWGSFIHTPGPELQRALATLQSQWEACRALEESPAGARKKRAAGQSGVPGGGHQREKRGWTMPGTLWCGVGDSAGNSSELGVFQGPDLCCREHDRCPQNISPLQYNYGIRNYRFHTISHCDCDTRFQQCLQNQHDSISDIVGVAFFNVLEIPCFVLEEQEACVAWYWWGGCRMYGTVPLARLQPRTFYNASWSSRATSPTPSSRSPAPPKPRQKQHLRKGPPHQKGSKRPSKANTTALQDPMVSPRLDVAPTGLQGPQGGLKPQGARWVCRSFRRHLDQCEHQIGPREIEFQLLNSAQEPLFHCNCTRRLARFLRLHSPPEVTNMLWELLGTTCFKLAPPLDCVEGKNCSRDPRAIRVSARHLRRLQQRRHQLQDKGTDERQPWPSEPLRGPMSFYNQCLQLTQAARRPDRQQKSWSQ
An asterisk follows results filed as active; / = no result shown. A selection: hits, their analogues and other compounds. The true share with any hit is near 2.4%.

SMILES | VIM-2 inhibitor | IMP-1 inh | M18AAP inhibitor | sPLA2-III inh
CSCC[C@H](NC(=O)C1CCN(S(=O)(=O)c2ccc(C)cc2)CC1)C(=O)NCc1ccco1 | -2 | 5.9* | -8 | -3
Cc1nc2sc3c(=O)[nH]nnc3c2c(C)c1Br | 11* | 0 | -10 | -4
O=C(O)CN1C(=O)/C(=C/c2ccc(SCc3ccccc3)o2)SC1=S | 4 | 4.7* | 8 | -31
O=C1C2C3C=CC(C3)C2C(=O)N1Nc1ccc([N+](=O)[O-])cc1[N+](=O)[O-] (stereo not given) | -2 | -3 | 2 | 3
Cc1ccc(CSc2nnc(-c3cc(-c4ccc(C)cc4)n[nH]3)n2N)cc1 | / | / | / | 0
COc1cc(/C=C2/SC(=Nc3ccc(O)cc3)NC2=O)cc(OC)c1O | 7 | -3 | 33* | -19
COc1cc(OC)cc(C(=O)Nc2ccc(Cn3ccnc3)cc2)c1 | 5 | -2 | 5 | -14
Cc1cc(C)c2nc(C)cc(Nc3ccc(C(=O)N(C)C)cc3)c2c1 | 0 | -5 | 2 | /
CC(C)(C)C1CCC(OC(=O)CN2CCCCC2)CC1 (stereo not given) | -3 | -4 | 3 | 11
O=C(NCc1ccccc1Cl)C1CCC(CNS(=O)(=O)c2cccc3cccnc23)CC1 (stereo not given) | / | / | / | 5
O=C(O)c1nn(-c2ccc(F)cc2)ccc1=O | -1 | -5 | 11 | 1
CNC(=O)[C@@H](NC(=O)[C@H](CC(C)C)[C@H](O)C(=O)NO)C(C)(C)C | / | / | / | 16
CCCCNC(=O)CSc1nnc(Cc2ccccc2)n1CC1CCCO1 (stereo not given) | -1 | -3 | -11 | -2
OC1(c2cccs2)CN(c2ccc(Br)cc2)C2=[N+]1CCCS2 (stereo not given) | -1 | -2 | 3 | -5
CCOC(=O)N1CCN(C2=C(NS(=O)(=O)c3ccc(Br)cc3)C(=O)c3ccccc3C2=O)CC1 | / | / | / | -4
C=CCc1c(C)[nH]c(=S)c(C#N)c1C | 1 | 9.3* | 0 | 2
COc1ccc2oc(C(=O)c3ccccc3)c(NC(=O)CN3CCN(C)CC3)c2c1 | 9.2* | -2 | 9 | -4
Cc1nc(Nc2ccc(O)cc2)c2c3c(sc2n1)CCCC3 | 8.4* | -4 | 4 | /
CC(=O)c1cccc(NC(=O)c2ccc3ccccc3c2)c1 | -1 | -2 | 6 | -8
CCN1CCN(C2=C(NS(=O)(=O)c3ccccc3)C(=O)c3ccccc3C2=O)CC1 | 0 | -2 | 30* | 3
O=C1CCCC(O)=C1N=Nc1c(Cl)cc(C(F)(F)F)cc1Cl | -1 | 1 | 28* | 9
Cc1cc(Br)c(NC(=O)CSc2n[nH]c(N)n2)c(Br)c1 | / | / | / | -8
CCOc1ccccc1/C=N/Nc1ccnc(=O)[nH]1 | -1 | -1 | -13 | -1
COc1ccccc1Nc1c([N+](=O)[O-])cc(C)cc1[N+](=O)[O-] | -3 | -3 | -1 | 6
Cc1ccc(Nc2cc(C)nc3ccc(C)cc23)cc1 | 10.0* | 3 | -3 | -1
SMILES | VIM-2 inhibitor | IMP-1 inh | M18AAP inhibitor | sPLA2-III inh
Cc1nnc(N/N=C/c2ccccc2O)n1N | -5 | -2 | 24 | -4
CCOC(=O)c1cnc2c(ccc3ccccc32)c1NCCN(C)C | 12* | 0 | -2 | -8
COc1cccc(NC(=O)Cn2c3ccccc3c3nc4n(c(=O)c32)CCCS4)c1 | 2 | 4.8* | -5 | -2
CC(C)(C)c1ccc(/C=N/Nc2cccc(C(=O)O)c2)cc1 | -1 | -1 | 30* | -9
O=C(N[C@H](C(=O)N1CCC[C@H]1C(=O)NCCc1ccccc1Cl)C1CCCCC1)c1ccccc1 | / | / | / | -3
CCCCCCCCN1C(=O)[C@@H](CC(=O)N2CCC(c3ccccc3)CC2)C[C@@]2(C(=O)OC)C1=C[C@H](C(C)C)O[C@@H]2C1CC1 | / | / | / | 3
O=C(Nc1ccc(NC(=O)c2cccc([N+](=O)[O-])c2)cc1)c1cccc([N+](=O)[O-])c1 | -2 | -4 | -15 | 0
Cc1ccc(Cn2nnc3c2-c2ccccc2S(=O)(=O)N(C(C)(C)C)C3)cc1 | / | / | / | -10
COc1ccc2nc(C)cc(Nc3ccc(C(=O)O)cc3)c2c1 | 3 | -1 | -18 | /
c1ccc(-n2c(SCc3cccc4ccccc34)nnc2-c2ccccn2)cc1 | / | / | / | -7
CN(C)/C=C/C(=O)c1cc(N2CCOCC2)ccc1[N+](=O)[O-] | -2 | 7.4* | 13 | 2
Nc1ccc(N=Nc2ccccc2)c(N)n1 | -1 | -3 | -9 | 23*
N#CC(C(=O)NCc1ccccc1)c1nc2ccccc2nc1N1CCCC1 (stereo not given) | 0 | 8.2* | 12 | -12
Cc1nnc(N/N=C/c2ccc(-c3ccccc3F)o2)n1N | -1 | -2 | 52* | 1
Cc1nn(C)c(C(=O)N2CCc3ccccc32)c1Br | -1 | -3 | -5 | -1
CN(C)c1cccc(C(=O)NNC(=O)NC2CCCCC2)c1 | -3 | -2 | 1 | -3
O=C1c2cccc(OCc3ccc(F)cc3)c2CCN1Cc1ccccc1 | -2 | 6.1* | -7 | -12
COc1ccc(OC)c(N2CC(O)(c3cccs3)[N+]3=C2SCCC3)c1 (stereo not given) | 8.2* | -1 | -17 | 2
O=C(O)CN1C(=O)/C(=C/c2ccsc2)SC1=S | 3 | 0 | 29* | -6
O=C(NNC(=O)c1ccc2c(c1)OCO2)NC1CCCCC1 | -4 | -3 | 30* | 0
Oc1ccccc1C(=S)N1CCN(C(=S)c2ccccc2O)CC1 | -3 | -1 | 29* | 4
COC(=O)C1CN(CC(C)C)CCS(=O)(=O)N1Cc1ccc(Cl)cc1 (stereo not given) | / | / | / | 6
Cc1c(Br)c(C(=O)N2CCc3ccccc32)nn1C | -5 | 10* | 3 | 5
Cc1nc2sc(C(=O)NCc3ccncc3)c(N)c2c(C)c1Cl | / | / | / | 6
COC(=O)c1c(NC(=O)C2CC=CCC2C(=O)O)sc2c1CCCCC2 (stereo not given) | 2 | 2 | 29* | -9
SMILES | VIM-2 inhibitor | IMP-1 inh | M18AAP inhibitor | sPLA2-III inh
O=c1cc(CSc2nnnn2-c2ccccc2)nc(Nc2ccc(F)cc2)[nH]1 | 10.0* | 3 | 2 | -34
O=C(NC1CCCCC1)c1ccc2c(c1)OCO2 | -6 | -4 | 1 | 2
COC(=O)C1CN(C2CCCC2)CCS(=O)(=O)N1Cc1ccccc1 (stereo not given) | / | / | / | 1
O=C1c2ccccc2C(=O)N1Nc1ccc([N+](=O)[O-])cc1[N+](=O)[O-] | -1 | 4.5* | 0 | 1
CCOc1ccc(Nc2cc(C)nc3ccc(C)cc23)cc1 | / | / | / | 11
CCCOC(=O)c1cc(=O)[nH]c2ccccc12 | 0 | 4.5* | -1 | 2
FCCCOc1ccc(-c2ccnc(-c3ccccc3)n2)cc1 | 1 | 5.1* | 1 | -14
COc1ccc(C(=S)N2CCN(c3cccc(Cl)c3)CC2)cc1 | -4 | -3 | -1 | 20*
CC(C)OC(=O)C(C(=O)C(F)(F)F)c1cc(NS(=O)(=O)c2ccc3ccccc3c2)c2ccccc2c1O (stereo not given) | 3 | 9.1* | 5 | /
Cc1c(NC(=O)C2CCCN(S(=O)(=O)c3c(C(C)C)cc(C(C)C)cc3C(C)C)C2)c(=O)n(-c2ccccc2)n1C (stereo not given) | / | / | / | 2
CC[C@H](CCCCCC#N)CCC(=O)N(c1ccccc1)c1ccccc1 | / | / | / | -4
COc1ccc(Nc2cc(C)nc3ccc(OC)cc23)cc1 | 11* | -1 | -14 | -3
